Laboratory results taken from ChEMBL document CHEMBL1121426, “Structure-activity study of antiulcerous and antiinflammatory drugs by discriminant analysis” (J Med Chem, 1980).

Assays:
Rattus norvegicus [1] = experiment: Tested for inhibition of edema growth in rat; assay type: functional; set-up: concentration or dose not given beside the values
In short: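 Carrageenin paw edema in male Wistar rats (120-150 g, 10 per group). Dosing was oral, as 1% suspensions in 0.5% aqueous Na-CMC: phenylacetic acids at 100 mg/kg, aminouracils at 200 mg/kg. Paw volume was read by mercury displacement before and 3 h after injection. Percent inhibition of mean swelling was taken versus control; error <±10%.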

[2] = Partition coefficient (logP); assay type: physicochemical; settings: octanol/water
Rattus norvegicus [3] = experiment: Antiulcer activity in rat at the dose of 20 mg/kg administered intraperitoneally.; assay type: functional; settings: ip, route intraperitoneal
In short: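 Pyloric ligation was done under ether on Wistar-King rats (200-250 g, 10 per group) fasted 24 h. Drug was suspended at 10 mg/mL in 0.9% saline with a trace of Tween 80 and given ip at 20 mg/kg; controls received saline. Forestomach ulcers were scored macroscopically 18 h later as an ulcer index. Percent inhibition was taken versus the mean control index; error <±10%.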

Row | Compound | Inhibition (Rattus norvegicus [1]) [%] | logP [2] | inhibition in vivo at 20 mg/kg (Rattus norvegicus [3]) [%]
1 | COc1cc(CC(=O)O)cc(-c2ccc(Cl)cc2)c1 | 66 | 3.71 | –
2 | Nc1nc(N)nc(-c2cccc(Cl)c2)n1 | – | 2.33 | 100
3 | CCOc1cccc(CC(=O)O)c1 | 17 | 1.88 | –
4 | COc1cc(CC(=O)O)cc(-c2ccccc2)c1 | 68 | 3.3 | –
5 | CSc1cccc(-c2nc(N)nc(N)n2)c1 | – | 2.16 | 49
6 | Nc1nc(N)nc(-c2cccc(SC(F)(F)F)c2)n1 | – | 3.2 | 87
7 | Cc1c(N(C)C)c(=O)n(-c2ccccc2)c(=O)n1CCO | 31 | 0.85 | –
8 | O=C(O)Cc1cccc(Br)c1 | 0 | 2.36 | –
9 | CCOc1ccccc1-c1nc(N)nc(N)n1 | – | 1.03 | -5
10 | CCCCNc1c(C)n(C)c(=O)n(-c2ccccc2)c1=O | 48 | 1.69 | –
11 | Cc1cc(CC(=O)O)cc(OCC(C)C)c1 | 13 | 3.33 | –
12 | C=CCn1c(C)c(N(C)C)c(=O)n(-c2ccccc2)c1=O | 54 | 1.44 | –
13 | Cc1c(N(C)C)c(=O)n(C)c(=O)n1-c1ccccc1 | 65 | 1.19 | –
14 | CCn1c(=O)c(N(C)C)c(C)n(-c2ccccc2)c1=O | 51 | 2.29 | –
15 | COc1cc(CC(=O)O)cc(-c2ccc(F)cc2)c1 | 74 | 3.5 | –
16 | Nc1nc(N)nc(-c2cc(F)ccc2Cl)n1 | – | 1.38 | 78
17 | Cc1c(N2CCCCC2)c(=O)n(-c2ccccc2)c(=O)n1C | 27 | 2.76 | –
18 | Cc1ccccc1-c1nc(N)nc(N)n1 | – | 1.26 | 28
19 | CS(=O)(=O)c1cccc(-c2nc(N)nc(N)n2)c1 | – | 0.29 | -6
20 | Nc1nc(N)nc(-c2ccccc2I)n1 | – | 1.41 | -7
21 | Nc1nc(N)nc(-c2cccc([N+](=O)[O-])c2)n1 | – | 1.57 | 85
22 | COc1cc(CC(=O)O)cc(-c2ccc(Cl)cc2Cl)c1 | 60 | 4.08 | –
23 | CCN(CC)c1c(C)n(-c2ccccc2)c(=O)n(C)c1=O | 46 | 2.19 | –
24 | COc1ccc(-c2cc(CC(=O)O)cc(OC)c2)cc1 | 13 | 3.28 | –
25 | O=C(O)Cc1cc(O)cc(-c2ccccc2)c1 | 14 | 2.75 | –

Row | Compound | Inhibition (Rattus norvegicus [1]) [%] | logP [2] | inhibition in vivo at 20 mg/kg (Rattus norvegicus [3]) [%]
26 | Cc1c(N(C)C)c(=O)n(CCO)c(=O)n1-c1ccccc1 | 34 | 1.12 | –
27 | COc1cccc(CC(=O)O)c1 | -3 | 1.45 | –
28 | Nc1nc(N)nc(-c2cc(F)ccc2Br)n1 | – | 1.45 | 78
29 | Nc1nc(N)nc(-c2ccccc2Br)n1 | – | 1.26 | 26
30 | CCCCOc1cc(C)cc(CC(=O)O)c1 | 3 | 3.38 | –
31 | Nc1nc(N)nc(-c2ccccc2[N+](=O)[O-])n1 | – | 0.49 | 11
32 | C=CCN(CC=C)c1c(C)n(-c2ccccc2)c(=O)n(C)c1=O | 46 | 2.59 | –
33 | COc1ccc(-n2c(C)c(N(C)C)c(=O)n(C)c2=O)cc1 | 41 | 1.96 | –
34 | Nc1nc(N)nc(-c2ccc(Cl)cc2Cl)n1 | – | 2.07 | 100
35 | O=C(O)Cc1cccc([N+](=O)[O-])c1 | 0 | 1.34 | –
36 | Cc1c(N2CCCC2)c(=O)n(-c2ccccc2)c(=O)n1C | 32 | 2.26 | –
37 | C=CCn1c(=O)c(N(C)C)c(C)n(-c2ccccc2)c1=O | 75 | 1.98 | –
38 | Nc1nc(N)nc(-c2cc(Cl)ccc2Br)n1 | – | 1.85 | 81
39 | Cc1c(N(C)C)c(=O)n(C)c(=O)n1C | 37 | 0.99 | –
40 | Nc1nc(N)nc(-c2ccc(Cl)cc2)n1 | – | – | 69
41 | CCCNc1c(C)n(C)c(=O)n(-c2ccccc2)c1=O | 64 | 1.2 | –
42 | Cc1c(N2CCOCC2)c(=O)n(C)c(=O)n1C1CCCCC1 | 44 | 2.39 | –
43 | CCN(CC)c1c(C)n(CC)c(=O)n(-c2ccccc2)c1=O | 57 | 2.2 | –
44 | Nc1nc(N)nc(-c2cccc(C(F)(F)F)c2)n1 | – | 2.67 | 81
45 | O=C(O)Cc1cccc(Cl)c1 | 0 | 1.59 | –
46 | Nc1nc(N)nc(-c2cccc(F)c2)n1 | – | 1.73 | 70
47 | CCc1ccccc1-c1nc(N)nc(N)n1 | – | 1.65 | 20
48 | O=C(O)Cc1cc(O)cc(-c2ccc(Cl)cc2)c1 | 14 | 3.42 | –
49 | COc1ccccc1-c1nc(N)nc(N)n1 | – | 0.58 | 1
50 | Nc1nc(N)nc(-c2ccc(Cl)cc2Br)n1 | – | 2.09 | 96

Row | Compound | Inhibition (Rattus norvegicus [1]) [%] | logP [2] | inhibition in vivo at 20 mg/kg (Rattus norvegicus [3]) [%]
51 | Cc1cccc(CC(=O)O)c1 | 0 | 1.89 | –
52 | CCN(CC)c1c(C)n(-c2ccccc2)c(=O)n(CC)c1=O | 53 | 2.78 | –
53 | Cc1c(N(C)C)c(=O)n(C)c(=O)n1-c1ccc(Cl)cc1 | 41 | 2.32 | –
54 | COc1cc(CC(=O)O)cc(C2CCCCC2)c1 | 35 | 3.66 | –
55 | CC(C)Cc1ccc(CC(=O)O)cc1 [IBUFENAC] | 32 | 3.38 | –
56 | Cc1c(NCC(C)C)c(=O)n(-c2ccccc2)c(=O)n1C | 58 | 1.48 | –
57 | CCCNc1c(C)n(-c2ccccc2)c(=O)n(C)c1=O | 45 | 1.7 | –
58 | COc1cc(CC(=O)O)cc(-c2ccc(C)cc2)c1 | 23 | 3.72 | –
59 | Nc1nc(N)nc(-c2ccc(F)cc2)n1 | – | 1.61 | 84
60 | COc1cc(CC(=O)O)cc(-c2ccccc2Cl)c1 | 75 | 3.66 | –
61 | Nc1nc(N)nc(-c2ccccc2)n1 [BENZOGUANAMINE] | – | 1.36 | 70
62 | Nc1nc(N)nc(-c2ccccc2Cl)n1 | – | 1.19 | 36
63 | Nc1nc(N)nc(-c2cc(Br)ccc2F)n1 | – | 1.94 | 100
64 | Cc1c(N(C)C)c(=O)[nH]c(=O)n1-c1ccccc1 | 35 | 1.4 | –
65 | Nc1nc(N)nc(-c2c(Cl)cccc2Cl)n1 | – | 1.38 | 54
66 | CCN(CC)c1c(C)n(C)c(=O)n(-c2ccccc2)c1=O | 45 | 2.11 | –
67 | Nc1nc(N)nc(-c2cc(C(F)(F)F)ccc2Cl)n1 | – | 2.27 | 51
68 | Nc1nc(N)nc(-c2cc(Br)ccc2Cl)n1 | – | 2.04 | 86
69 | Cc1ccc(-c2nc(N)nc(N)n2)cc1 | – | 1.92 | 54
70 | Nc1nc(N)nc(-c2cc(Cl)ccc2F)n1 | – | 1.81 | 89
71 | COc1cc(C)cc(CC(=O)O)c1 | 6 | 1.94 | –
72 | O=C(O)Cc1cccc(F)c1 | 0 | 1.59 | –
73 | COc1cc(CC(=O)O)cc(C(C)C)c1 | 10 | 2.75 | –
74 | Cc1c(N(C)C)c(=O)n(-c2ccccc2)c(=O)n1C | 44 | 1.3 | –
75 | Cc1c(N2CCOCC2)c(=O)n(-c2ccccc2)c(=O)n1C | 35 | 0.69 | –
